Data set [1] deals with Mitogen-activated protein kinase 14 (Homo sapiens, UniProt Q16539). Description: Inhibition of human P38alpha expressed in baculovirus insect cell system.
For data set [2], the target named is Vascular endothelial growth factor receptor 2 (Homo sapiens, UniProt P35968). Description: Inhibition of human VEGFR2 expressed in baculovirus insect cell system.
Another data set has as its target Protein kinase C (PKC). Description: Inhibition of human PKC expressed in baculovirus insect cell system.
For data set [3], the target named is Tyrosine-protein kinase Fyn (Homo sapiens, UniProt P06241). Description: Inhibition of human Fyn kinase expressed in baculovirus insect cell system.
Data set [4] deals with Fibroblast growth factor receptor 1 (Homo sapiens, UniProt P11362). Description: Inhibition of human FGFR1 expressed in baculovirus insect cell system.
Data set [5] deals with c-Jun N-terminal kinase, JNK (Homo sapiens, UniProt P45983+P53779+P45984). Description: Inhibition of human JNK expressed in baculovirus insect cell system.
Data set [6] in a line: Volume of distribution in Sprague-Dawley rat at 1 mg/kg, iv. The data set is classed as ADME, organism-based. Further details: dose 1 mg/kg, route intravenous. The settings on record: in vivo. Summed up: (§1)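 Rat PK: iv dose into lateral tail vein in 3% DMSO/30% solutol/67% PBS; oral gavage in 50% Tween 80/40% propylene carbonate/10% propylene glycol, rats fasted overnight before oral dosing. Serial tail-vein blood at seven times over 6 h into heparinized tubes. Plasma protein-precipitated with acetonitrile, analysed with internal standard by LC-MS/MS. Bioavailability from iv versus po AUCs.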

Data set [7] in a line: Half life in Sprague-Dawley rat at 5 mg/kg, po. The format is ADME, organism-based. Further details: dose 5 mg/kg, route oral. As to conditions: in vivo. The method in brief: as §1
The next data set addresses Cyclin-dependent kinase. Description: Inhibition of human CDK expressed in baculovirus insect cell system.
The test system of a further data set is SH-SY5Y. Description: Neuroprotective activity against human SH-SY5Y cells assessed as inhibition of MPP+-induced cell death. The data set is classed as functional, cell-based.
The nature of data set [8]: Inhibition of human IRK expressed in baculovirus insect cell system.
In data set [9] the test system is Mus musculus. Description: Inhibition of MPTP-induced increase in pMKK4 levels in mouse at 6.7 mg/kg, po administered 2 hrs before MPTP challenge followed by 40 mg/kg, sc 2 hrs after MPTP challenge. The data set is classed as functional. Further details: Activity: scale not given: the % may be the effect or the level left. The method in brief:
(§2)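 Mice dosed orally at 6.7 mg/kg 2 h before and 2 h after MPTP (40 mg/kg sc). Substantia nigra dissected 2 h after second dose; pMKK4 measured by immunoblot against treated and control groups. Plasma drug levels taken 2 h after dosing (4 h post-MPTP).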

A short description of data set [10]: AUC in Sprague-Dawley rat at 1 mg/kg, iv. The data set is classed as ADME, organism-based. Further details: dose 1 mg/kg, route intravenous. As to conditions: plasma. The method in brief:
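Single intravenous dose into the lateral tail vein in 3% DMSO, 30% solutol and 67% phosphate-buffered saline. Serial heparinized blood samples were taken from the lateral tail vein at seven times over 6 h. Plasma was separated by centrifugation, deproteinized with acetonitrile and analysed for drug against an internal standard by LC-MS/MS.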

Data set [11] deals with Mus musculus. Description: Neuroprotective activity against MPTP-induced loss of striatal dopamine markers in po dosed mouse administered twice daily. The format is functional, organism-based. Summed up:
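Mouse MPTP neurotoxicity: low dose 20 mg/kg sc, assessing striatal DA terminals by GBR-12935 binding; high dose 40 mg/kg sc, assessing striatal DA markers and substantia nigra cell bodies by TH immunoreactivity. Test compounds given orally, q.d. or b.i.d.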

Data set [12] is described as follows: Clearance in Sprague-Dawley rat at 1 mg/kg, iv. The data set is classed as ADME, organism-based. Further details: dose 1 mg/kg, route intravenous. As to conditions: in vivo. The method in brief: as §1
In data set [13] the target is High affinity nerve growth factor receptor (Homo sapiens, UniProt P04629). Description: Inhibition of human TrkA expressed in baculovirus insect cell system.
The target in data set [14] is Mitogen-activated protein kinase kinase kinase 11 (Homo sapiens, UniProt Q16584). Description: Inhibition of GST-fused human MLK3. The method in brief:
(§3)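 GST fusions of human MLK kinase domains from baculovirus (50 ng MLK1_KD, 150 ng MLK2_KD/LZ, 100 ng MLK3_KD), substrate 500 µg/mL myelin basic protein. Buffer 20 mM Hepes pH 7.2, 5 mM EGTA, 15 mM MgCl2, 1 mM DTT, 25 mM β-glycerophosphate, 0.1% BSA, 2% DMSO.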

The nature of data set [15]: Half life in Sprague-Dawley rat at 1 mg/kg, iv. The data set is classed as ADME, organism-based. Further details: dose 1 mg/kg, route intravenous. As to conditions: in vivo. The method in brief:
as §1

Data set [16] is described as follows: Plasma concentration in mouse at 6.7 mg/kg, po administered 2 hrs before MPTP challenge followed by 40 mg/kg, sc 2 hrs after MPTP challenge. The data set is classed as ADME, organism-based. The settings on record: other: po followed by sc. Summed up: as §2
The target of data set [17] is Mitogen-activated protein kinase kinase kinase 10 (Homo sapiens, UniProt Q02779). Description: Inhibition of human MLK2 expressed in baculovirus insect cell system. The method in brief:
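GST fusions of human MLK kinase domains from baculovirus (50 ng MLK1_KD, 150 ng MLK2_KD/LZ, 100 ng MLK3_KD), substrate 500 µg/mL myelin basic protein. Buffer 20 mM Hepes pH 7.2, 5 mM EGTA, 15 mM MgCl2, 1 mM DTT, 25 mM β-glycerophosphate, 0.1% BSA, 2% DMSO. […] 15 min at 37 °C, TCA precipitation, scintillation counting. IC50 by variable-slope sigmoidal fit, average of duplicates within 20%.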

Data set [18] in a line: Metabolic stability in rat liver S9 fraction after 2 hrs in presence of NADPH. The format is ADME, subcellular. The settings on record: read-out: Stability. Summed up:
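Incubated 2 h in rat liver S9 preparation with NADPH; percent parent remaining reported.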

A short description of data set [19]: AUC in Sprague-Dawley rat at 5 mg/kg, po. Further details: dose 5 mg/kg, route oral. The data set is classed as ADME, organism-based. As to conditions: plasma. The method in brief: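 Rats were fasted overnight, then dosed by oral gavage in 50% Tween 80, 40% propylene carbonate and 10% propylene glycol. Serial heparinized blood samples were taken from the lateral tail vein at seven times over 6 h. Plasma was deproteinized with acetonitrile and analysed for drug against an internal standard by LC-MS/MS.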

Data set [20] addresses Vascular endothelial growth factor receptor 1 (Homo sapiens, UniProt P17948). Description: Inhibition of human VEGFR1 expressed in baculovirus insect cell system.
The target in data set [21] is T1, Mitogen-activated protein kinase kinase kinase 9 (Homo sapiens, UniProt P80192). Description: Inhibition of GST-fused human MLK1 expressed in CHO cells assessed as MKK4 phosphorylation. The data set is classed as cell-based. The method in brief: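 CHO cells transfected with MLK1 plus dominant-negative MKK4 cDNA; phospho-MKK4 quantified by ELISA; IC50 derived.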
T1 sequence (P80192 whole entry, the tested form may be a part): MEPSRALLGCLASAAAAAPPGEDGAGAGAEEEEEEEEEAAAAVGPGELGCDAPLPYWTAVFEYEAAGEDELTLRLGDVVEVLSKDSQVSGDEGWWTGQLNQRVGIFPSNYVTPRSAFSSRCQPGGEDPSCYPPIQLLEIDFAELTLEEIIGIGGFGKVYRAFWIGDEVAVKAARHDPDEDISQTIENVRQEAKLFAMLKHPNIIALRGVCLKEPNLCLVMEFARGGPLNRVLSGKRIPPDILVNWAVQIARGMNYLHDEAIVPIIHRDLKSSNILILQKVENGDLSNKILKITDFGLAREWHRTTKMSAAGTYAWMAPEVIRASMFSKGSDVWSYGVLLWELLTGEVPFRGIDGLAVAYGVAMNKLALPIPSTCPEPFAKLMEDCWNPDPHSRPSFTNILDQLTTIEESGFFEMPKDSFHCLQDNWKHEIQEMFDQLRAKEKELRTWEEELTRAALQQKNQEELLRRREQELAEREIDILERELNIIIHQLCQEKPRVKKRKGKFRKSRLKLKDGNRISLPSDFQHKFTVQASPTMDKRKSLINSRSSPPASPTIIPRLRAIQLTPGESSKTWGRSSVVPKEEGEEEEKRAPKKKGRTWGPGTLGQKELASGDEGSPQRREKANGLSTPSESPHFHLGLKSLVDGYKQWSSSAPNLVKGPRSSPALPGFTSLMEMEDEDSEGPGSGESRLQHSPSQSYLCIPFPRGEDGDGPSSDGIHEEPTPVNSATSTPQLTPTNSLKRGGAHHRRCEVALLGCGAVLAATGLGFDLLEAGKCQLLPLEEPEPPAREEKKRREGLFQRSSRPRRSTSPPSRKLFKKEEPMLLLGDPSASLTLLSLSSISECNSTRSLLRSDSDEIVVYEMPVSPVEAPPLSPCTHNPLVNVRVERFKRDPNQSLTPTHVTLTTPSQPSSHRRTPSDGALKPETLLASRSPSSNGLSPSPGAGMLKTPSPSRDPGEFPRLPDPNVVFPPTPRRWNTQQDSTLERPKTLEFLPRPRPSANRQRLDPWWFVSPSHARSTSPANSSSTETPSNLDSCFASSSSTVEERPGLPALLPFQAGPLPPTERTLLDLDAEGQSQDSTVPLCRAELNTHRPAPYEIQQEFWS

Data set [22] is described as follows: Oral bioavailability in Sprague-Dawley rat at 5 mg/kg. The format is ADME, organism-based. As to conditions: in vivo. The method in brief: as §1
Data set [23] deals with T1, Mitogen-activated protein kinase kinase kinase 9. Description: Inhibition of GST-fused human MLK1. The method in brief: as §3
A short description of data set [24]: Cmax in Sprague-Dawley rat at 5 mg/kg, po. The format is ADME, organism-based. Also on record: dose 5 mg/kg, route oral. As to conditions: in vivo. Summed up: as §1
Data set [25] has as its target Vascular endothelial growth factor receptor 3 (Homo sapiens, UniProt P35916). Description: Inhibition of human VEGFR3 expressed in baculovirus insect cell system.
Data set [26] concerns the target T2, Dual specificity mitogen-activated protein kinase kinase 4 (Homo sapiens, UniProt P45985).
T2 sequence (P45985 whole entry): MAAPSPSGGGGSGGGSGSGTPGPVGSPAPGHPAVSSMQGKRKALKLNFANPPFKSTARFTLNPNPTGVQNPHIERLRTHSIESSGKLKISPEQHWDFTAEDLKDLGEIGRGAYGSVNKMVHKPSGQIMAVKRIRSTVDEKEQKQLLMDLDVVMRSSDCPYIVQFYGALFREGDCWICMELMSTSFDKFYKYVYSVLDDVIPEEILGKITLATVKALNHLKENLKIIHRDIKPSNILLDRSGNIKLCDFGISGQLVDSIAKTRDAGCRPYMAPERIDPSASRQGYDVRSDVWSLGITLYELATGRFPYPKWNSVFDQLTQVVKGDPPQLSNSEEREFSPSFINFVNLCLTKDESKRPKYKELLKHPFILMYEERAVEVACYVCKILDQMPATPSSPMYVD
Description: Inhibition of human MKK4/7 expressed in baculovirus insect cell system.

Data set [27] deals with Serine/threonine-protein kinase Chk1/2 (Homo sapiens, UniProt O96017+O14757). Description: Inhibition of human CHK1/2 expressed in baculovirus insect cell system.
Data set [28] has as its system Mus musculus. Description: Inhibition of MPTP-induced increase in pMKK4 levels in mouse at 1 mg/kg, sc administered 2 hrs before MPTP challenge followed by 10 mg/kg, sc 2 hrs after MPTP challenge.

Activity calls are given as the source filed them. The calls are words filed in the database; no cut-off is given here.

Sequence of Vascular endothelial growth factor receptor 2 (P35968 whole entry): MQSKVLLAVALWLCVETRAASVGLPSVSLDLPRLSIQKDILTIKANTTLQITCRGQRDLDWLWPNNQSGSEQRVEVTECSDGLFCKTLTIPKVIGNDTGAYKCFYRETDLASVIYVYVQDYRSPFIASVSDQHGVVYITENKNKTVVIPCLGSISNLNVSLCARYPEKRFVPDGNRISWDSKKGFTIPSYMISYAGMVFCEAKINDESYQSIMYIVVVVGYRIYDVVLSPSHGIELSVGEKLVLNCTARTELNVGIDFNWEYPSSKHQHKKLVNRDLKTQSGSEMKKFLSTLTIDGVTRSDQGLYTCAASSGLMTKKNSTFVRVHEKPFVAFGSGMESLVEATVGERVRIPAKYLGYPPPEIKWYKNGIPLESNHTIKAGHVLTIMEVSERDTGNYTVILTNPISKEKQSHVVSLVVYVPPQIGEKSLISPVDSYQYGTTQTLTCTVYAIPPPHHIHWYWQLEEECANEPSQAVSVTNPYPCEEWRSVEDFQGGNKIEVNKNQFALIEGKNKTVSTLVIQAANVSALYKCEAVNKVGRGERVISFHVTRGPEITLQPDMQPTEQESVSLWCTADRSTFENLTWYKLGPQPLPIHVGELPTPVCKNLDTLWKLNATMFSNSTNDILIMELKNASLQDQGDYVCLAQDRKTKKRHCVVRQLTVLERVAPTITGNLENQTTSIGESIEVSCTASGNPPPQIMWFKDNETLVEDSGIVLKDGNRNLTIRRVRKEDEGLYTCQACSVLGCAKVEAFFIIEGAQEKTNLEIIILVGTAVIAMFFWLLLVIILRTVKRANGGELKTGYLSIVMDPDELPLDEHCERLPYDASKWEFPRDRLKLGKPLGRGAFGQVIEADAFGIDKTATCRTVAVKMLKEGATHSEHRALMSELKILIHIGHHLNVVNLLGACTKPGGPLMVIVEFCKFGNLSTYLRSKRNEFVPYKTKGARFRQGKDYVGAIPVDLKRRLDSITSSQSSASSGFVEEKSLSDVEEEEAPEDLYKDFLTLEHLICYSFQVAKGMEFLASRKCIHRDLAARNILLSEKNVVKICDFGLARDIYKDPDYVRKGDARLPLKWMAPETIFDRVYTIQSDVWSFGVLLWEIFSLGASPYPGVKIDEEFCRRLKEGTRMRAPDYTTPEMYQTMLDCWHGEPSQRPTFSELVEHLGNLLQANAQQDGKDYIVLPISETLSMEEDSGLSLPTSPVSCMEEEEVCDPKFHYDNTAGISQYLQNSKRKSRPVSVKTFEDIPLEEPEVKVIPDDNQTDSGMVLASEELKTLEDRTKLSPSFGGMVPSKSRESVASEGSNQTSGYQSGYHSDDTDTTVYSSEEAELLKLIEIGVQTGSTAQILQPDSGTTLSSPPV
Sequence of Mitogen-activated protein kinase kinase kinase 11 (Q16584 whole entry, the tested form may be a part): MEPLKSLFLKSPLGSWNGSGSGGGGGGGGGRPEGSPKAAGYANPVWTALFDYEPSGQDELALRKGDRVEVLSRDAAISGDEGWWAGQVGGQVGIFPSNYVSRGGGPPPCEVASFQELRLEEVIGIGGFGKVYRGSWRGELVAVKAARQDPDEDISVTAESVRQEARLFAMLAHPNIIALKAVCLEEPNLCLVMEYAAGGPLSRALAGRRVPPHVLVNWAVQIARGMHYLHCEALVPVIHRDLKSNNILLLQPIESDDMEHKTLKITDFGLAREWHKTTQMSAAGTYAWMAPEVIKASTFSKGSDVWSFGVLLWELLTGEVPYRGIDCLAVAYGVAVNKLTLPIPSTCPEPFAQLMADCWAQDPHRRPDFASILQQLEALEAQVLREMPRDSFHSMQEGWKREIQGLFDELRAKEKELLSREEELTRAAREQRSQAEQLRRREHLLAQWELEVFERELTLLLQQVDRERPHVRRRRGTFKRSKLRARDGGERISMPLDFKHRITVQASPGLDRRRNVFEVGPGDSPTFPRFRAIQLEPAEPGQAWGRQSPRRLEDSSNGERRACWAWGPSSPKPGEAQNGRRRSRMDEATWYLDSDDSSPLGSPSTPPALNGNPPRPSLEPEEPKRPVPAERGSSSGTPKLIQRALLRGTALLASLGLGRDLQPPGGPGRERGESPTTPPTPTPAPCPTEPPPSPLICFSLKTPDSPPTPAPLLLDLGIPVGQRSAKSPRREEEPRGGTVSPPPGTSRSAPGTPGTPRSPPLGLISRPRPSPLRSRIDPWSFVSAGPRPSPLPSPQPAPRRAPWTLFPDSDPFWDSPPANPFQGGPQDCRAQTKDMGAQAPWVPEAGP
Sequence of Vascular endothelial growth factor receptor 3 (P35916 whole entry): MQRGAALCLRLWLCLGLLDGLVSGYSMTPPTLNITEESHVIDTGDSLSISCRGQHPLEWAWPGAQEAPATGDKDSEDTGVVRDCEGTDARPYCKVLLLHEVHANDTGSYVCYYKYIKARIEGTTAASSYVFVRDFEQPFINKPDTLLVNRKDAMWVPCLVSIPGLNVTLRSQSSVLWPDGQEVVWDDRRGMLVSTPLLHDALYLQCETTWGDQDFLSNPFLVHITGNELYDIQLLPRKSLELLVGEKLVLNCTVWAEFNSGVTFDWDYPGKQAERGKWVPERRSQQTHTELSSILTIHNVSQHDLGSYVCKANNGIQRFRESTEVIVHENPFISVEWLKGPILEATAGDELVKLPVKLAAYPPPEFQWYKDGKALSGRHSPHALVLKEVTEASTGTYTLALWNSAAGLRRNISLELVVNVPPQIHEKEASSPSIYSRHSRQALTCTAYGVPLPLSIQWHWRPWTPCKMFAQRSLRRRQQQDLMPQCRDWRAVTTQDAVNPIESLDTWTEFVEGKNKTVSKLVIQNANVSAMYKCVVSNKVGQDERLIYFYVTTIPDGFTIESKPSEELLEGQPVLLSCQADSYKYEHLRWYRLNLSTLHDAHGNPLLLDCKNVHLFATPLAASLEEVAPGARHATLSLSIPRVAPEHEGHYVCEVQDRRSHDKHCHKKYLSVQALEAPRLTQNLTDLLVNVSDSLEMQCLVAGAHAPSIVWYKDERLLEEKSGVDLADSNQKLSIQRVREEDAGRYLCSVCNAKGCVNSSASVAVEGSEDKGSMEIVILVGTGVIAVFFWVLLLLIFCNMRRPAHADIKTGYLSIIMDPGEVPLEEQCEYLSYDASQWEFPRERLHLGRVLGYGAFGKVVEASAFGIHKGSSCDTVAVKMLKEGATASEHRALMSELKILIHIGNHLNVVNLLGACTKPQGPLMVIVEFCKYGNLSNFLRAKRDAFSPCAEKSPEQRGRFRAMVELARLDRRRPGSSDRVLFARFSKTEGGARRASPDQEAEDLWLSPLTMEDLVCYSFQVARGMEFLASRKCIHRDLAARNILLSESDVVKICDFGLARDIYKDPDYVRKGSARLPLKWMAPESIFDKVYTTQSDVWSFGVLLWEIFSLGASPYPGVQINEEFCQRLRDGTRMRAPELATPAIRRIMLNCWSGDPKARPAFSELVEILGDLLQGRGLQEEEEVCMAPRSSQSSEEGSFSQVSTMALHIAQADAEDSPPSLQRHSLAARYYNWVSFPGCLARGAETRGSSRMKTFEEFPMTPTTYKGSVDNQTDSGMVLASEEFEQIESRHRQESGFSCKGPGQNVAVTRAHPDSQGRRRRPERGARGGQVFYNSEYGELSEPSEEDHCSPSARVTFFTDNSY
Sequence of Mitogen-activated protein kinase 14 (Q16539 whole entry): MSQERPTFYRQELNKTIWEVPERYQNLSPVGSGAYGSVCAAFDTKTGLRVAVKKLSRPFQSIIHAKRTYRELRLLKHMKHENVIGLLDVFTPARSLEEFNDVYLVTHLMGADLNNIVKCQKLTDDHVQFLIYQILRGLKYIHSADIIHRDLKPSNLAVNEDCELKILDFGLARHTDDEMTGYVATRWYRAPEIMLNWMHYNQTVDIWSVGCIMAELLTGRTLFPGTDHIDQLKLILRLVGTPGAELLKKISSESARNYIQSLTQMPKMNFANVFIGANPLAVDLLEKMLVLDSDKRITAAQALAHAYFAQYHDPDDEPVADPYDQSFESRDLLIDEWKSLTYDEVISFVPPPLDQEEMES

Turning to `CC(C)Oc1ccc2c(c1)CCc1c-2c2c(c3c4ccccc4n(CCO)c13)CNC2=O`, the IC50 in [1] is over 10000 nM; in data set [2] it was 3380 nM; against Protein kinase C (PKC), over 6000 nM; in data set [3] it was 1190 nM; in data set [4], over 10000 nM; in [5], over 30000 nM. Further, the half-maximal inhibitory concentration (IC50) on Cyclin-dependent kinase is over 10000 nM; in the data set on SH-SY5Y, 43 nM; in [8], over 10000 nM; in data set [13], 1050 nM; in data set [14], 65 nM; in data set [17] it was 1860 nM. The IC50 was over 10000 nM in data set [20]; 33 nM in data set [21]; 26 nM in data set [23]; 2460 nM in data set [25]; over 3000 nM in data set [26]; over 10000 nM in data set [27]. In data set [6], this molecule returned a Vd of 2 L/kg. For the same molecule, the half-life was 66 min in data set [7] and 48 min in data set [15]. In the data set on Mus musculus [9], the Activity was found to be 64%. For the same molecule, the AUC in data set [10] worked out at 579 ng·h/mL; in [19], 1070 ng·h/mL. In addition, in the data set on Mus musculus [11], the result was Active. In data set [12], this molecule gave a clearance of 28 mL/min/kg. The concentration at 2 h in data set [16] stood at 580 nM. Moreover, the remaining at 2 h in data set [18] is 44%. Further, the bioavailability in data set [22] was found to be 37%. For the same molecule, in data set [24], the highest level (Cmax) was 339 ng/mL.
As to `CCSCc1ccc2c(c1)c1c3c(c4c5cc(CSCC)ccc5n5c4c1n2[C@H]1C[C@](O)(C(=O)OC)[C@]5(C)O1)CNC3=O` [CEP-1347], the IC50 in data set [2] came out at 43 nM; with SH-SY5Y, 5.3 nM; in [14], 64 nM; in data set [20], 209 nM; in [21], 72 nM; in data set [25], 39 nM. Besides, the “inhibition (INH)” value in the data set on Mus musculus [28] worked out at 45%.

As a reminder, the IC50 is the concentration that inhibits the measured activity by half. For orientation: Vd means a proportionality between amount in the body and measured concentration, not a real space. What is called half-life is the time in which the quantity being followed falls by half. One may read the AUC as concentration integrated over time. What is called clearance is the volume of plasma or blood freed of the substance per unit of time. What is called bioavailability is the share of a dose that reaches the circulation, judged against a reference dose that is usually intravenous. The term Cmax denotes the maximum level reached in the sampled fluid or tissue.

Source of the values: ChEMBL document CHEMBL1140055, “Mixed-lineage kinase 1 and mixed-lineage kinase 3 subtype-selective dihydronaphthyl[3,4-a]pyrrolo[3,4-c]carbazole-5-ones: optimization, mixed-lineage kinase 1 crystallography, and oral in vivo activity in 1-methyl-4-phenyltetrahydropyridine models” (J Med Chem, 2008).
